Assay results from ChEMBL document CHEMBL1144257, “5-Chloroindoloyl glycine amide inhibitors of glycogen phosphorylase: synthesis, in vitro, in vivo, and X-ray crystallographic characterization” (Bioorg Med Chem Lett, 2005).

Tests used:
SK-HEP1 = test: Inhibitory concentration against human SK-Hep-1 cells (hepatoma cell line); assay type: functional, cell-based
Outline: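 SK-HEP-1 cells carrying pre-labeled ¹⁴C-glycogen, with phosphorylase activated by forskolin. Glycogenolysis is the ¹⁴C-glycogen (dpm) difference between basal and forskolin-treated cells. Inhibition is expressed as percent of forskolin-induced glycogenolysis in DMSO controls. IC50 from a 6-point curve (0.1–30μM), triplicate points, mean of ≥2 independent experiments where repeated.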

[1] = target: T1, Glycogen phosphorylase, liver form (Homo sapiens, UniProt P06737); test: Inhibitory concentration against glycogen phosphorylase
T1 sequence (P06737 whole entry): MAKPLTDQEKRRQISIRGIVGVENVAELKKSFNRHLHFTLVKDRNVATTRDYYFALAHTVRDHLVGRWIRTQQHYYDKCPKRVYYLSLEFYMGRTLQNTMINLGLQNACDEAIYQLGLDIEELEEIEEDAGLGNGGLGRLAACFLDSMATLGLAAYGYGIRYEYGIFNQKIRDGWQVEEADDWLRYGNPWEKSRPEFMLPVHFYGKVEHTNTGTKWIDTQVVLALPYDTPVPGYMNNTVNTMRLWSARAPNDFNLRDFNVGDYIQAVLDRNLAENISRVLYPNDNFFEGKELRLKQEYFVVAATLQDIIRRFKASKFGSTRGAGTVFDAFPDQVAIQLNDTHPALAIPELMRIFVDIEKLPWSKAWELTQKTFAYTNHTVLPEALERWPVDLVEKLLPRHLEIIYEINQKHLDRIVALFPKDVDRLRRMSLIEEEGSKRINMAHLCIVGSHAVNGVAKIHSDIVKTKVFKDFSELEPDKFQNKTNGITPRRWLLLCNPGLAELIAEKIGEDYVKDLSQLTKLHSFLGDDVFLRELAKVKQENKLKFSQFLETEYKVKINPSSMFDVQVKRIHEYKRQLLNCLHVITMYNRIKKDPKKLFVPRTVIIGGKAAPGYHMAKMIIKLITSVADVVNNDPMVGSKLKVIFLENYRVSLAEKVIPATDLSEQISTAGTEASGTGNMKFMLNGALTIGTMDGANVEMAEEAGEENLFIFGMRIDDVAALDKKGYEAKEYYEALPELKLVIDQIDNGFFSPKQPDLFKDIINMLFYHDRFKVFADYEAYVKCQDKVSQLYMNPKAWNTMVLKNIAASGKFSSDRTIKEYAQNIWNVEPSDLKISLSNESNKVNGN

Mus musculus = test: In-vivo minimum effective dose (MED) for reduction of plasma glucose in mouse after 3 hours; assay type: functional; details: read-out: MED
Outline: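 Fed diabetic ob/ob mice, oral dosing in neat PEG400, starting at […] and then at successively lower doses. Plasma glucose measured 3h post-dose. Lowering is expressed as percent decrease versus vehicle-treated controls within the same experiment, with significance by unpaired t-test on group mean glucose. MED is the lowest dose giving reduction.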

Structure (SMILES) | IC50 (SK-HEP1) | IC50 [1] | minimal effective dose (Mus musculus)
COCCN(C(=O)CNC(=O)c1cc2cc(Cl)ccc2[nH]1)C1CCCC1 | 1500 nM | 200 nM | > 10 mg/kg
O=C(NCC(=O)N(CCO)CC1CCCO1)c1cc2cc(Cl)ccc2[nH]1 (stereo not drawn) | 5700 nM | 550 nM | –
O=C(NCC(=O)N(CCO)Cc1cccnc1)c1cc2cc(Cl)ccc2[nH]1 | – | 1100 nM | –
NCCN(C(=O)CNC(=O)c1cc2cc(Cl)ccc2[nH]1)C1CCCC1 | – | 1600 nM | –
O=C(NCC(=O)N(CCN1CCOCC1)C1CCCC1)c1cc2cc(Cl)ccc2[nH]1 | – | 1500 nM | –
CN(CC1CC1)C(=O)CNC(=O)c1cc2cc(Cl)ccc2[nH]1 | 1200 nM | 470 nM | –
CN(C(=O)CNC(=O)c1cc2cc(Cl)ccc2[nH]1)C1CCC1 | 1000 nM | 170 nM | –
CC(CCO)N(C(=O)CNC(=O)c1cc2cc(Cl)ccc2[nH]1)C1CCCC1 (stereo not drawn) | 1400 nM | 210 nM | –
O=C(NCC(=O)N(CCO)C1CCSC1)c1cc2cc(Cl)ccc2[nH]1 (stereo not drawn) | 5000 nM | 340 nM | –
CCCN(CCO)C(=O)CNC(=O)c1cc2cc(Cl)ccc2[nH]1 | 490 nM | 150 nM | > 25 mg/kg
O=C(NCC(=O)N(CC(O)CO)C1CCCC1)c1cc2cc(Cl)ccc2[nH]1 (stereo not drawn) | 1300 nM | 54 nM | 10 mg/kg
CN(CCc1ccccc1)C(=O)CNC(=O)c1cc2cc(Cl)ccc2[nH]1 | – | > 10000 nM | –
CN(C(=O)CNC(=O)c1cc2cc(Cl)ccc2[nH]1)C1CCN(C=O)C1 (stereo not drawn) | 19000 nM | 250 nM | –
O=C(NCC(=O)N(CCO)Cc1ncc[nH]1)c1cc2cc(Cl)ccc2[nH]1 | 14000 nM | 430 nM | –
CN(C(=O)CNC(=O)c1cc2cc(Cl)ccc2[nH]1)C1CCC(O)CC1 (stereo not drawn) | – | 2100 nM | –
O=C(NCC(=O)N(CCO)C1CCCCCCCCCCC1)c1cc2cc(Cl)ccc2[nH]1 | > 30000 nM | 950 nM | –
O=C(NCC(=O)N(CCOCc1ccccc1)C1CCCC1)c1cc2cc(Cl)ccc2[nH]1 | – | 1600 nM | –
CN(C(=O)CNC(=O)c1cc2cc(Cl)ccc2[nH]1)c1ccccc1 | 7100 nM | 210 nM | –
O=C(NCC(=O)N(CCO)Cc1ccccc1)c1cc2cc(Cl)ccc2[nH]1 | 2500 nM | 320 nM | –
O=C(NCC(=O)N(CCO)C1CCCCCCCCC1)c1cc2cc(Cl)ccc2[nH]1 | > 30000 nM | 210 nM | –
CN(C(=O)CNC(=O)c1cc2cc(Cl)ccc2[nH]1)C1CC1 | – | 670 nM | –
CN1CCC(N(C)C(=O)CNC(=O)c2cc3cc(Cl)ccc3[nH]2)C1 (stereo not drawn) | – | 9600 nM | –
O=C(NCC(=O)N(CCO)C1CCS(=O)(=O)CC1)c1cc2cc(Cl)ccc2[nH]1 | > 30000 nM | 12 nM | –
CN(CCO)C(=O)CNC(=O)c1cc2cc(Cl)ccc2[nH]1 | 4000 nM | 570 nM | –
CCCCN(C(=O)CNC(=O)c1cc2cc(Cl)ccc2[nH]1)C1CCCC1 | 9400 nM | 82 nM | –

Structure (SMILES) | IC50 (SK-HEP1) | IC50 [1] | minimal effective dose (Mus musculus)
O=C(NCC(=O)N(C(CO)CO)C1CCCC1)c1cc2cc(Cl)ccc2[nH]1 | 9400 nM | 350 nM | –
CN(Cc1ccncc1)C(=O)CNC(=O)c1cc2cc(Cl)ccc2[nH]1 | – | 1600 nM | –
O=C(NCC(=O)N(CCCO)C1CCCC1)c1cc2cc(Cl)ccc2[nH]1 | 760 nM | 42 nM | > 10 mg/kg
CC(C)OCCN(C(=O)CNC(=O)c1cc2cc(Cl)ccc2[nH]1)C1CCCC1 | – | 1100 nM | –
O=C(NCC(=O)N(CCO)C1CC1)c1cc2cc(Cl)ccc2[nH]1 | 4600 nM | 200 nM | –
CN(C)CCCN(C(=O)CNC(=O)c1cc2cc(Cl)ccc2[nH]1)C1CCCC1 | – | 5000 nM | –
CC(O)CN(C(=O)CNC(=O)c1cc2cc(Cl)ccc2[nH]1)C1CCCC1 (stereo not drawn) | 1300 nM | 16 nM | –
NC(=O)CN(C(=O)CNC(=O)c1cc2cc(Cl)ccc2[nH]1)C1CCCC1 | – | 4600 nM | –
NCCCN(C(=O)CNC(=O)c1cc2cc(Cl)ccc2[nH]1)C1CCCC1 | – | 3000 nM | –
O=C(NCC(=O)N(CCCCO)C1CCCC1)c1cc2cc(Cl)ccc2[nH]1 | – | 3900 nM | –
CC(O)(CO)CN(C(=O)CNC(=O)c1cc2cc(Cl)ccc2[nH]1)C1CCCC1 (stereo not drawn) | 2400 nM | 83 nM | > 10 mg/kg
CCCN(C(=O)CNC(=O)c1cc2cc(Cl)ccc2[nH]1)C1CCCC1 | – | 340 nM | –
O=C(NCC(=O)N(CCO)C1CCCCCCC1)c1cc2cc(Cl)ccc2[nH]1 | 12000 nM | 32 nM | –
CN(Cc1ccccn1)C(=O)CNC(=O)c1cc2cc(Cl)ccc2[nH]1 | – | 1500 nM | –
CN(C)CCN(C(=O)CNC(=O)c1cc2cc(Cl)ccc2[nH]1)C1CCCC1 | – | 9700 nM | –
CC(C)OCCCN(C(=O)CNC(=O)c1cc2cc(Cl)ccc2[nH]1)C1CCCC1 | – | 670 nM | –
O=C(NCC(=O)N(C1CCCC1)C1CCCC1)c1cc2cc(Cl)ccc2[nH]1 | – | 660 nM | –
CN(C(=O)CNC(=O)c1cc2cc(Cl)ccc2[nH]1)c1ccccn1 | 9900 nM | 340 nM | –
O=C(NCC(=O)N(CCO)CC1CC1)c1cc2cc(Cl)ccc2[nH]1 | 1500 nM | 160 nM | > 10 mg/kg
C=CCN(C(=O)CNC(=O)c1cc2cc(Cl)ccc2[nH]1)C1CCCC1 | 900 nM | 96 nM | –
N#CCCN(C(=O)CNC(=O)c1cc2cc(Cl)ccc2[nH]1)C1CCCC1 | 750 nM | 140 nM | –
O=C(O)CN(C(=O)CNC(=O)c1cc2cc(Cl)ccc2[nH]1)C1CCCC1 | > 10000 nM | 260 nM | –
CN(C(=O)CNC(=O)c1cc2cc(Cl)ccc2[nH]1)c1cccnc1 | 1700 nM | 330 nM | –
COCCCN(C(=O)CNC(=O)c1cc2cc(Cl)ccc2[nH]1)C1CCCC1 | – | 370 nM | –
O=C(NCC(=O)N(CCO)C1CCOC1)c1cc2cc(Cl)ccc2[nH]1 (stereo not drawn) | 1800 nM | 55 nM | –

Structure (SMILES) | IC50 (SK-HEP1) | IC50 [1] | minimal effective dose (Mus musculus)
COCC(O)CN(C(=O)CNC(=O)c1cc2cc(Cl)ccc2[nH]1)C1CCCC1 (stereo not drawn) | 870 nM | 100 nM | –
O=C(NCC(=O)N(CCO)C1CCc2ccccc21)c1cc2cc(Cl)ccc2[nH]1 (stereo not drawn) | 1800 nM | 49 nM | –
O=C(NCC(=O)N(CCO)C1CCCCCCCC1)c1cc2cc(Cl)ccc2[nH]1 | 28000 nM | 82 nM | –
CC(C)CN(C)C(=O)CNC(=O)c1cc2cc(Cl)ccc2[nH]1 | 620 nM | 230 nM | –
COCC(N)CN(C(=O)CNC(=O)c1cc2cc(Cl)ccc2[nH]1)C1CCCC1 (stereo not drawn) | – | 1200 nM | –
CN(C(=O)CNC(=O)c1cc2cc(Cl)ccc2[nH]1)C(C)(C)C | – | 670 nM | –
CN(C(=O)CNC(=O)c1cc2cc(Cl)ccc2[nH]1)C1CCN(C=O)CC1 | – | 8400 nM | –
CCCCN(C)C(=O)CNC(=O)c1cc2cc(Cl)ccc2[nH]1 | 1400 nM | 150 nM | –
CN(Cc1cccnc1)C(=O)CNC(=O)c1cc2cc(Cl)ccc2[nH]1 | – | 1900 nM | –
CN(CC(F)(F)F)C(=O)CNC(=O)c1cc2cc(Cl)ccc2[nH]1 | – | 1900 nM | –
CC(C)N(CCO)C(=O)CNC(=O)c1cc2cc(Cl)ccc2[nH]1 | 3400 nM | 210 nM | > 10 mg/kg
CN(Cc1ccccc1)C(=O)CNC(=O)c1cc2cc(Cl)ccc2[nH]1 | > 10000 nM | 550 nM | –
CC(C)(C)N(CCO)C(=O)CNC(=O)c1cc2cc(Cl)ccc2[nH]1 | 6700 nM | 290 nM | –
CCOC(=O)CN(C(=O)CNC(=O)c1cc2cc(Cl)ccc2[nH]1)C1CCCC1 | 5200 nM | 530 nM | –
CN(C(=O)CNC(=O)c1cc2cc(Cl)ccc2[nH]1)C1CCOCC1 | 3400 nM | 510 nM | –
NC(CO)CN(C(=O)CNC(=O)c1cc2cc(Cl)ccc2[nH]1)C1CCCC1 (stereo not drawn) | 8300 nM | 510 nM | –
CC(C)OCC(O)CN(C(=O)CNC(=O)c1cc2cc(Cl)ccc2[nH]1)C1CCCC1 (stereo not drawn) | – | 930 nM | –
CCN(C(=O)CNC(=O)c1cc2cc(Cl)ccc2[nH]1)C1CCCC1 | 410 nM | 210 nM | –
CN(C(=O)CNC(=O)c1cc2cc(Cl)ccc2[nH]1)C1CCCCCC1 | > 10000 nM | 320 nM | –
O=C(NCC(=O)N(CCO)C1CCS(=O)(=O)C1)c1cc2cc(Cl)ccc2[nH]1 (stereo not drawn) | – | 1300 nM | –
CN(C)C(=O)CN(C(=O)CNC(=O)c1cc2cc(Cl)ccc2[nH]1)C1CCCC1 | 13000 nM | 410 nM | –
O=C(NCC(=O)N(CCO)C1CCCCCC1)c1cc2cc(Cl)ccc2[nH]1 | 2300 nM | 30 nM | –
O=C(NCC(=O)N(CCO)Cc1ccco1)c1cc2cc(Cl)ccc2[nH]1 | 1500 nM | 260 nM | –
CN(C(=O)CNC(=O)c1cc2cc(Cl)ccc2[nH]1)C1CCS(=O)(=O)C1 (stereo not drawn) | 2000 nM | 410 nM | –
